Results published in ChEMBL document CHEMBL3352683, “Rational design of urea-based glutamate carboxypeptidase II (GCPII) inhibitors as versatile tools for specific drug targeting and delivery” (Bioorg Med Chem, 2014).

Each compound was assayed against Glutamate carboxypeptidase 2 (Homo sapiens, UniProt Q04609) (assay: Inhibition of human recombinant N-terminal Avi-tagged glutamate carboxypeptidase 2 extracellular domain (44 to 750 amino acids) using pteroyl-di-L-glutamate substrate by HPLC method).
Glutamate carboxypeptidase 2, sequence (Q04609 whole entry, the tested form may be a part): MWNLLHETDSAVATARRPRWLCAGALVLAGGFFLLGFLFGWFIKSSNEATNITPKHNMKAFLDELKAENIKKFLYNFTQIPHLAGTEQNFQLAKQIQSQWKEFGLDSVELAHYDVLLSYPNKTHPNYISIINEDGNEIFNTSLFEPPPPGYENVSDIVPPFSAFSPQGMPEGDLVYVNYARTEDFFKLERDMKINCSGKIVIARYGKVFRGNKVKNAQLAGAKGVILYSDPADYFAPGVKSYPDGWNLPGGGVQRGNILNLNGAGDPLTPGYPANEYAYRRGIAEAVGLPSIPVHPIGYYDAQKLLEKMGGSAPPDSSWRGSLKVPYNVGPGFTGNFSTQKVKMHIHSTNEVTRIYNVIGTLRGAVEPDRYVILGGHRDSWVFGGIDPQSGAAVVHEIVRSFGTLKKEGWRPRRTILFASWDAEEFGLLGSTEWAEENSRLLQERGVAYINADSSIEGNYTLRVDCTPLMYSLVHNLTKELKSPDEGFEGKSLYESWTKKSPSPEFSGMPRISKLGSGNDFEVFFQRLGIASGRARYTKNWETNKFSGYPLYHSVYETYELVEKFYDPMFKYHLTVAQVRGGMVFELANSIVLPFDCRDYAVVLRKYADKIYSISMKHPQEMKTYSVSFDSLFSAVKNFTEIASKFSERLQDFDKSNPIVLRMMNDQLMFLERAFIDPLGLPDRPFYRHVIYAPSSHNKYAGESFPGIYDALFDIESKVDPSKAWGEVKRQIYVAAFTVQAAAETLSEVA
Procedure, shortened: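 Avi-GCPII (0.2 ng) in 25 mM Bis-Tris propane, 150 mM NaCl, 0.001% octaethylene glycol monododecyl ether, pH 7.4, preincubated with inhibitor (ten concentrations) 5 min at 37 °C. Reaction started with pteroyl-di-L-glutamate (20 µl of 4 µM stock), run 20 min at 37 °C, stopped with 2-PMPA. Substrate and product separated by isocratic HPLC, detected at 281 nm; IC50 from full curves, Ki mean ± SD, duplicate or triplicate.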
A Ki of 6.39 nM was found for O=C(O)CC[C@H](NC(=O)N[C@@H](CCCCNC(=O)CCOCCOCCOCCOCCOCCOCCOCCOCCNC(=O)CCCC[C@@H]1SC[C@@H]2NC(=O)N[C@@H]21)C(=O)O)C(=O)O in this work.
A Ki of 44.3 nM was found for NCCCC[C@H](NC(=O)N[C@@H](CCC(=O)O)C(=O)O)C(=O)O in this work.
A Ki of 1.58 nM was found for CC(=O)NCCOc1ccccc1CC(=O)NCCCC[C@H](NC(=O)N[C@@H](CCC(=O)O)C(=O)O)C(=O)O in this work.
A Ki of 3.88 nM was found for O=C(O)CC[C@H](NC(=O)N[C@@H](CCCCNC(=O)Nc1ccc(Br)cc1OCCNC(=O)CCOCCOCCOCCOCCOCCOCCOCCOCCOCCOCCOCCOCCNC(=O)CCCC[C@@H]1SC[C@@H]2NC(=O)N[C@@H]21)C(=O)O)C(=O)O in this work.
A Ki of 3.42 nM was found for O=C(O)CC[C@H](NC(=O)N[C@@H](CCCCN(Cc1ccccc1)C(=O)CCOCCOCCOCCOCCOCCOCCOCCOCCOCCOCCOCCOCCNC(=O)CCCC[C@@H]1SC[C@@H]2NC(=O)N[C@@H]21)C(=O)O)C(=O)O in this work.
A Ki of 0.0449 nM was found for CC(=O)N(CCCC[C@H](NC(=O)N[C@@H](CCC(=O)O)C(=O)O)C(=O)O)Cc1ccc(Br)cc1 in this work.
A Ki of 7.6 nM was found for O=C(O)CC[C@H](NC(=O)N[C@@H](CCCCNC(=O)Nc1ccccc1OCCNC(=O)CCOCCOCCOCCOCCOCCOCCOCCOCCOCCOCCOCCOCCNC(=O)CCCC[C@@H]1SC[C@@H]2NC(=O)N[C@@H]21)C(=O)O)C(=O)O in this work.
A Ki of 0.174 nM was found for CC(=O)NCCCC[C@H](NC(=O)N[C@@H](CCC(=O)O)C(=O)O)C(=O)O in this work.
A Ki of 11 nM was found for O=C(O)CC[C@H](NC(=O)N[C@@H](CCCCNC(=O)c1ccccc1OCCNC(=O)CCOCCOCCOCCOCCOCCOCCOCCOCCOCCOCCOCCOCCNC(=O)CCCC[C@@H]1SC[C@@H]2NC(=O)N[C@@H]21)C(=O)O)C(=O)O in this work.
A Ki of 0.722 nM was found for CC(=O)NCCOc1cc(Cl)ccc1C(=O)NCCCC[C@H](NC(=O)N[C@@H](CCC(=O)O)C(=O)O)C(=O)O in this work.
A Ki of 28.1 nM was found for O=C(O)CC[C@H](NC(=O)N[C@@H](CCCCNC(=O)Cc1ccccc1OCCNC(=O)CCOCCOCCOCCOCCOCCOCCOCCOCCOCCOCCOCCOCCNC(=O)CCCC[C@H]1SC[C@H]2NC(=O)N[C@H]21)C(=O)O)C(=O)O in this work.
A Ki of 0.221 nM was found for CC(=O)NCCOc1cc(Br)ccc1NC(=O)NCCCC[C@H](NC(=O)N[C@@H](CCC(=O)O)C(=O)O)C(=O)O in this work.
A Ki of 0.312 nM was found for CC(=O)N(CCCC[C@H](NC(=O)N[C@@H](CCC(=O)O)C(=O)O)C(=O)O)Cc1ccccc1 in this work.
A Ki of 0.268 nM was found for CC(=O)NCCOc1cc(Br)ccc1C(=O)NCCCC[C@H](NC(=O)N[C@@H](CCC(=O)O)C(=O)O)C(=O)O in this work.
A Ki of 0.6 nM was found for CC(=O)NCCOc1cc(I)ccc1C(=O)NCCCC[C@H](NC(=O)N[C@@H](CCC(=O)O)C(=O)O)C(=O)O in this work.
A Ki of 0.377 nM was found for CC(=O)NCCOc1ccccc1NC(=O)NCCCC[C@H](NC(=O)N[C@@H](CCC(=O)O)C(=O)O)C(=O)O in this work.
A Ki of 0.601 nM was found for CC(=O)NCCOc1ccccc1C(=O)NCCCC[C@H](NC(=O)N[C@@H](CCC(=O)O)C(=O)O)C(=O)O in this work.
A Ki of 1.01 nM was found for CC(=O)NCCOc1cc(F)ccc1C(=O)NCCCC[C@H](NC(=O)N[C@@H](CCC(=O)O)C(=O)O)C(=O)O in this work.
A Ki of 10.5 nM was found for O=C(O)CC[C@H](NC(=O)N[C@@H](CCCCNC(=O)CCOCCOCCOCCOCCOCCOCCOCCOCCOCCOCCOCCOCCNC(=O)CCCC[C@@H]1SC[C@@H]2NC(=O)N[C@@H]21)C(=O)O)C(=O)O in this work.
